Usually GI50 stands for the concentration at which growth is held to half of that of the control. As a reminder, the Kd is the concentration at which binding is half-saturated. As usually defined, the inhibition is the drop in the measured response relative to a control, in per cent. Usually IC50 stands for the point on the concentration scale where inhibition reaches its midpoint.

The values that follow come from ChEMBL document CHEMBL4706596, “Synthesis, biological evaluation, in silico modeling and crystallization of novel small monocationic molecules with potent antiproliferative activity by dual mechanism” (Eur J Med Chem, 2020).

Assay [1] deals with HeLa. As to the kind of experiment: Antiproliferative activity against human HeLa cells assessed as inhibition of cell proliferation incubated for 72 hrs by MTT assay. The assay is classed as functional. The procedure, abridged:
(§1)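 Cells seeded at 8 × 10³/well and held 18 h at 37 °C, 5% CO₂. Medium then replaced with compound at several concentrations for 72 h at 37 °C, followed by MTT viability read-out. GI50 is taken against cells given the maximum DMSO (0.25%), which is set as 100% viability. Dose-response curves come from at least three independent experiments run in triplicate and are reported as mean ± SE.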
(Formazan colour is commonly taken as a measure of viable cells.)

The test system of assay [2] is HT-29. As to the kind of experiment: Antiproliferative activity against human HT-29 cells assessed as inhibition of cell proliferation incubated for 72 hrs by MTT assay. It counts as functional. The procedure, abridged: as §1
Assay [3] deals with RS4-11. As to the kind of experiment: Antiproliferative activity against human RS4-11 cells assessed as inhibition of cell proliferation incubated for 72 hrs by MTT assay. The assay is classed as functional. In a few lines: as §1
For assay [4], the system named is CCRF-CEM. As to the kind of experiment: Antiproliferative activity against human CCRF-CEM cells assessed as inhibition of cell proliferation incubated for 72 hrs by MTT assay. It counts as functional. The procedure, abridged:
as §1

Assay [5] concerns the target T1, Choline kinase alpha (Homo sapiens, UniProt P35790). As to the kind of experiment: Binding affinity to human CKalpha1 assessed as dissociation constant by spectroflurometry. In a few lines:
(§2)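 Purified human CK (cloned as reported earlier) at 1 µM was titrated with compound in 25 mM Tris, 150 mM NaCl, pH 7.5 at 25 °C. Compound ranges were 0.1–10 µM for CKα1 and 0.5–200 µM for CKβ. Tryptophan quenching was read with excitation at 280 nm, emission 300–400 nm and 5 nm slits. DMSO-matched controls were run, and Kd was fitted to a single-site model. Results are given as mean ± SD.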
Target sequence in this assay (P35790 whole entry): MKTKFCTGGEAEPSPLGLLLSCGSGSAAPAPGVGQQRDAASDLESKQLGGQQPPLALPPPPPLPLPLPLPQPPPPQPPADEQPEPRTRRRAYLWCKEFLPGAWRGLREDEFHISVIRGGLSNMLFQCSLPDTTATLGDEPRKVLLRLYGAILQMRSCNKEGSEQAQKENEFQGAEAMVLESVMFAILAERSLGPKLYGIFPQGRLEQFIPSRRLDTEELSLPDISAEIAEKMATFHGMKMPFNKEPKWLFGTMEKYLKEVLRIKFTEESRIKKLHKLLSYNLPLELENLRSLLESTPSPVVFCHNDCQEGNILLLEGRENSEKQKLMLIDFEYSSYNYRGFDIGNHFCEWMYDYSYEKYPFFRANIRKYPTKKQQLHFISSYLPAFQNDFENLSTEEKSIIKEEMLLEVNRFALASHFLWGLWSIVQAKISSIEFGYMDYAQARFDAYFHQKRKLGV

Assay [6] addresses Choline/ethanolamine kinase (Homo sapiens, UniProt Q9Y259). Put plainly: Binding affinity to human CKbeta assessed as dissociation constant by spectroflurometry. The procedure, abridged: as §2
The species named for a further assay is Homo sapiens. Put plainly: Selectivity index, ratio of Kd for human CKbeta to Kd for human CKalpha1.
In assay [7] the target is T1, Choline kinase alpha. As to the kind of experiment: Inhibition of human CKalpha1 assessed as reduction in 14C incorporation from [methyl-14C]choline to […] at 10 uM using [methyl-14C]choline as substrate preincubated for 5 mins in presence of ATP and MgCl2 followed by substrate addition and measured after 10 mins by liquid scintillation counting method relative to control. The conditions noted are these: time 15.0 min. The procedure, abridged: (§3)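 Purified human CKα1 (20 ng) in 100 mM Tris pH 8.5 with 10 mM MgCl₂ and 10 mM ATP, DMSO ≤0.1%, was preincubated 5 min at 37 °C. Reaction was started with 1 mM [methyl-¹⁴C]choline (4500 dpm/nmol), run 10 min at 37 °C and stopped in boiling water. Product was separated by silica TLC, scraped and scintillation-counted against DMSO controls. At least three experiments were run; IC50 was obtained from sigmoidal dose-response fits.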
Target sequence in this assay (P35790 whole entry, looked up): as the sequence (P35790 whole entry) above

Assay [8] deals with T1, Choline kinase alpha. Put plainly: Inhibition of human CKalpha1 assessed as reduction in 14C incorporation from [methyl-14C]choline to […] at 30 uM using [methyl-14C]choline as substrate preincubated for 5 mins in presence of ATP and MgCl2 followed by substrate addition and measured after 10 mins by liquid scintillation counting method relative to control. The conditions noted are these: time 15.0 min. In a few lines:
as §3
Target sequence in this assay (P35790 whole entry, looked up): as the sequence (P35790 whole entry) above

Assay [9] addresses T1, Choline kinase alpha. Put plainly: Inhibition of human CKalpha1 assessed as reduction in 14C incorporation from [methyl-14C]choline to […] at 50 uM using [methyl-14C]choline as substrate preincubated for 5 mins in presence of ATP and MgCl2 followed by substrate addition and measured after 10 mins by liquid scintillation counting method relative to control. The conditions noted are these: time 15.0 min. The procedure, abridged: as §3
Target sequence in this assay (P35790 whole entry, looked up): as the sequence (P35790 whole entry) above

A short description of assay [10]: Inhibition of [methyl-14C]choline uptake in human HT-29 cells at 10 uM incubated for 10 mins followed by removal of medium containing compound and subsequent addition of [methyl-14C]choline measured after 5 mins relative to control. It counts as functional. The conditions noted are these: HT-29, 10 min. In a few lines: (§4)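 Cells at 200,000/well were incubated for 10 min at 37 °C in medium with or without CKα1 inhibitor. The medium was then removed and cells were exposed to [methyl-¹⁴C]choline (31 Ci/mol) for 5 min at 37 °C. Uptake was stopped by aspiration and two ice-cold PBS washes containing choline. Inhibition is expressed as % of untreated control.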

The nature of assay [11]: Inhibition of [methyl-14C]choline uptake in human HT-29 cells at 30 uM incubated for 10 mins followed by removal of medium containing compound and subsequent addition of [methyl-14C]choline measured after 5 mins relative to control. The conditions noted are these: HT-29, 10 min. The assay is classed as functional. The procedure, abridged: as §4
Assay [12] can be described thus: Inhibition of [methyl-14C]choline uptake in human HepG2 cells at 10 uM incubated for 10 mins followed by removal of medium containing compound and subsequent addition of [methyl-14C]choline measured after 5 mins relative to control. It counts as functional. The conditions noted are these: HepG2, 10 min. The procedure, abridged: as §4
A short description of assay [13]: Inhibition of [methyl-14C]choline uptake in human HepG2 cells at 30 uM incubated for 10 mins followed by removal of medium containing compound and subsequent addition of [methyl-14C]choline measured after 5 mins relative to control. The conditions noted are these: HepG2, 10 min. It counts as functional. The procedure, abridged: as §4
The test system of assay [14] is HeLa. Put plainly: Antiproliferative activity against human HeLa cells assessed as inhibition of cell proliferation. The assay is classed as functional. The procedure, abridged:
as §1

Assay [15] has as its system HT-29. As to the kind of experiment: Antiproliferative activity against human HT-29 cells assessed as inhibition of cell proliferation. The assay is classed as functional. The procedure, abridged: as §1
In assay [16] the test system is RS4-11. Put plainly: Antiproliferative activity against human RS4-11 cells assessed as inhibition of cell proliferation. The assay is classed as functional. In a few lines: as §1
For assay [17], the system named is CCRF-CEM. As to the kind of experiment: Antiproliferative activity against human CCRF-CEM cells assessed as inhibition of cell proliferation. The assay is classed as functional. In a few lines: as §1
Assay [18] addresses T1, Choline kinase alpha. As to the kind of experiment: Inhibition of human CKalpha1 assessed as reduction in 14C incorporation from [methyl-14C]choline to […] using [methyl-14C]choline as substrate preincubated for 5 mins in presence of ATP and MgCl2 followed by substrate addition and measured after 10 mins by liquid scintillation counting method relative to control. In a few lines: as §3
Target sequence in this assay (P35790 whole entry): as above

Choline/ethanolamine kinase, sequence (Q9Y259 whole entry): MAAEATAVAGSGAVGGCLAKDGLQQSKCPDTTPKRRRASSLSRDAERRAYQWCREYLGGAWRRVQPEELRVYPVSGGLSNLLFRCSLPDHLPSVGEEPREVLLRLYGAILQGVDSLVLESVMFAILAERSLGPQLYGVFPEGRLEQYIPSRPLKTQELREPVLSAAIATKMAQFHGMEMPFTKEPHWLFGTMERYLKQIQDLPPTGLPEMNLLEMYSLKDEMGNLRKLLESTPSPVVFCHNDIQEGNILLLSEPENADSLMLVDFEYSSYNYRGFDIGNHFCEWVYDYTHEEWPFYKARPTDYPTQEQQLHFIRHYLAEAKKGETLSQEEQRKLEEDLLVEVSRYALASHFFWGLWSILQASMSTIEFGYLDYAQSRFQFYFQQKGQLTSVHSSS

For the molecule `CN(c1ccccc1)c1cc[n+](Cc2ccccc2)c2cc(Cl)ccc12`, the GI50 is 16300 nM in the assay with HeLa [1], 4500 nM in the assay with HT-29 [2], 3000 nM in the assay on RS4-11 [3] and 2200 nM in the assay with CCRF-CEM [4]. The figures for the Kd (at Choline kinase alpha [5]; in assay [6]) were 890 nM and 36000 nM, respectively. Besides, the Ratio in the assay listed under Homo sapiens is 41. In addition, the inhibition at Choline kinase alpha [7] was 23.1%; at Choline kinase alpha [8] it was 28.4%; at Choline kinase alpha [9] it was 18.6%.

As to `c1ccc(C[n+]2ccc(N3CCCC3)cc2)cc1`, the concentration for 50% growth inhibition (GI50) was 66000 nM with HeLa [1], 38000 nM with HT-29 [2], 8300 nM with RS4-11 [3] and 5300 nM with CCRF-CEM [4]. Also, on Choline kinase alpha [5], the Kd worked out at 24000 nM. The inhibition at Choline kinase alpha [7] is 11.1%; at Choline kinase alpha [8], 19.6%; on Choline kinase alpha [9], 27.8%.

With `CN(C)c1cc[n+](Cc2ccc(C(F)(F)F)cc2)cc1`, the GI50 in the assay with HeLa [1] stood at 23200 nM; with HT-29 [2], 11200 nM; with RS4-11 [3] it was 7900 nM; with CCRF-CEM [4], 18000 nM. For the same molecule, the inhibition at Choline kinase alpha [7] came out at 25.4%; on Choline kinase alpha [8], 33.5%. In addition, the results for the inhibition at 10 µM in assay [10] and in assay [12] were 14.3% and 11.7%, respectively. The figures for the inhibition at 30 µM in [11] and in assay [13] were 22.7% and 16.9%, respectively.

As to `OC1C[N+]2(Cc3ccc(C(F)(F)F)cc3)CCC1CC2` (stereo unspecified), the GI50 in the assay on HeLa [1] was 82300 nM; with HT-29 [2] it was greater than 100000 nM; in the assay with RS4-11 [3], greater than 100000 nM; in the assay with CCRF-CEM [4], greater than 100000 nM. For the same molecule, the inhibition at 10 µM in [10] was 17.6%; in [12], 14.3%. For the same molecule, the inhibition at 30 µM in assay [11] was found to be 21.6%; in assay [13], 15.1%.

As to `CN(c1ccc(Cl)cc1)c1cc[n+](Cc2ccc(-c3ccccc3)cc2)cc1`, the 50% growth inhibitory concentration (GI50) with HeLa [1] is 910 nM; in the assay on HT-29 [2], 230 nM; with RS4-11 [3] it was 140 nM; in the assay with CCRF-CEM [4], 300 nM. The inhibition at 10 µM in assay [10] turned out to be 78.4%; in assay [12], 83.3%. Further, the inhibition at 30 µM in assay [11] was 95%; in assay [13] it was 94.8%.

On to `Clc1ccc2c(N3CCCCCC3)cc[n+](Cc3ccccc3)c2c1`, for which the GI50 in the assay with HeLa [1] was 16200 nM; in the assay with HT-29 [2] it was 4600 nM; with RS4-11 [3] it was 30 nM; in the assay with CCRF-CEM [4], 560 nM. Further, the values for the Kd (at Choline kinase alpha [5]; in assay [6]) were 400 nM and 33000 nM, respectively. Moreover, the Ratio in the assay filed under Homo sapiens was determined as 83. In addition, the inhibition on Choline kinase alpha [7] worked out at 35.8%; at Choline kinase alpha [8], 27.5%; on Choline kinase alpha [9], 38.7%.

Regarding `c1ccc(-c2ccc(C[n+]3ccc(N4CCCC4)cc3)cc2)cc1`, the GI50 turned out to be 950 nM with HeLa [1], 160 nM in the assay on HT-29 [2], 220 nM with RS4-11 [3] and 180 nM in the assay with CCRF-CEM [4]. Moreover, the Kd at Choline kinase alpha [5] turned out to be 670 nM. Besides, the inhibition on Choline kinase alpha [8] turned out to be 28%. The inhibition at 10 µM was determined as 56.7% in assay [10] and 70.3% in assay [12]. Also, the inhibition at 30 µM in assay [11] came out at 79.5%; in assay [13] it was 84.3%.

Consider `FC(F)(F)c1ccc(C[N+]23CCC(CC2)CC3)cc1`, for which the 50% growth inhibitory concentration (GI50) is 90800 nM in the assay on HeLa [1], greater than 100000 nM in the assay with HT-29 [2], greater than 100000 nM in the assay on RS4-11 [3] and greater than 100000 nM in the assay with CCRF-CEM [4]. Besides, the inhibition at Choline kinase alpha [7] was found to be 8.07%; at Choline kinase alpha [8], 24.7%. For the same molecule, the inhibition at 10 µM in assay [10] amounted to 9.1%; in assay [12] it was 5.1%. In addition, the inhibition at 30 µM in assay [11] is 2.4%; in [13], 17.7%.

As for `CN(C)c1cc[n+](Cc2ccc(CCCCc3ccc(C[n+]4ccc(N(C)C)cc4)cc3)cc2)cc1`, the concentration for 50% growth inhibition (GI50) with HeLa [14] amounted to 1900 nM; with HT-29 [15] it was 1900 nM; in the assay with RS4-11 [16] it was 1000 nM; in the assay with CCRF-CEM [17], 210 nM.

In the case of `CN(c1ccccc1)c1cc[n+](Cc2ccc(-c3ccccc3)cc2)c2cc(Cl)ccc12`, the GI50 in the assay on HeLa [1] is 1700 nM; with HT-29 [2] it was 850 nM; in the assay with RS4-11 [3], 1400 nM; in the assay with CCRF-CEM [4], 1700 nM. Also, the Kd at Choline kinase alpha [5] was 185 nM; in assay [6], 20000 nM. In the assay listed under Homo sapiens, the Ratio came to 108. For the same molecule, the inhibition on Choline kinase alpha [7] is 38.6%; on Choline kinase alpha [8] it was 76%. In addition, the half-inhibitory concentration (IC50) on Choline kinase alpha [18] was found to be 12600 nM. For the same molecule, the inhibition at 10 µM in assay [10] was found to be 85.5%; in assay [12], 87.2%. For the same molecule, the inhibition at 30 µM turned out to be 93.3% in assay [11] and 94.8% in assay [13].

As for `CN(c1ccccc1)c1cc[n+](Cc2ccc(-c3ccc(C[n+]4ccc(N(C)c5ccccc5)c5ccc(Cl)cc54)cc3)cc2)c2cc(Cl)ccc12`, the GI50 turned out to be 830 nM with HeLa [14], 400 nM in the assay on HT-29 [15], 170 nM with RS4-11 [16] and 610 nM with CCRF-CEM [17].
